Measurements published in ChEMBL document CHEMBL3739264, “Synthesis and bio-evaluation of novel quinolino-stilbene derivatives as potential anticancer agents” (Bioorg Med Chem, 2015).
pIC50: −log10 of the molar value. Calls of active or inactive are those of the source. The calls are words filed in the database; no cut-off is given here.

Key:
[1] = test system: HeLa; assay: Antiproliferative activity against human HeLa cells after 72 hrs by SRB assay; format: functional, cell-based
In short: (§1)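 Cells seeded at 4,000-5,000/well for 16 h, then exposed 72 h to serial dilutions of compound in DMSO; sham DMSO as 100% and TCA-treated wells as 0%. Fixed in 10% TCA at 4°C for 1 h, stained with 0.4% SRB for 30 min, dye solubilised in 10 mmol Tris pH 10.5, read at 540 nm. IC50 from sigmoidal dose-response curves; two biological replicates, four technical each.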

[2] = test system: MDA-MB-468; assay: Antiproliferative activity against human MDA-MB-468 cells after 72 hrs by SRB assay; format: functional, cell-based; details: MDA-MB-468, 72 h; in short: as §1
[3] = test system: MCF7; assay: Antiproliferative activity against human MCF7 cells after 72 hrs by SRB assay; format: functional, cell-based; details: MCF7, 72 h
In short: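 Cells seeded at 4,000-5,000/well for 16 h, then exposed 72 h to serial dilutions of compound in DMSO; sham DMSO as 100% and TCA-treated wells as 0%. IC50 from sigmoidal dose-response curves; two biological replicates, four technical each.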

[4] = Antiproliferative activity against human 184B5 cells after 72 hrs by SRB assay; format: cell-based; details: 184B5, 72 h; in short: as §1
[5] = test system: MDA-MB-231; assay: Antiproliferative activity against human MDA-MB-231 cells after 72 hrs by SRB assay; format: functional, cell-based; details: MDA-MB-231, 72 h; in short: as §1
[6] = test system: MDA-MB-468; assay: Cell cycle arrest in human MDA-MB-468 cells assessed as accumulation at G0-G1 phase at 1 uM after 24 hrs by flow cytometry analysis relative to control; format: functional
In short: (§2)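 Cells seeded overnight at about 1 × 10^6 per plate, treated next morning, and harvested at set times. Fixed in 75% ethanol at -20°C for 12-24 h, then stained 1 h in PBS with 0.3% NP-40, 100 µg/ml RNase A and 100 µg/ml propidium iodide. Phase distribution read from DNA content by flow cytometry against sham-treated cells.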

[7] = test system: MDA-MB-468; assay: Cell cycle arrest in human MDA-MB-468 cells assessed as accumulation at G0-G1 phase at 1 uM after 12 hrs by flow cytometry analysis relative to control; format: functional; in short: as §2
[8] = test system: MDA-MB-468; assay: Cell cycle arrest in human MDA-MB-468 cells assessed as accumulation at S phase at 1 uM after 24 hrs by flow cytometry analysis relative to control; format: functional; in short: as §2
[9] = test system: MDA-MB-468; assay: Cell cycle arrest in human MDA-MB-468 cells assessed as accumulation at G0-G1 phase at 1 uM after 72 hrs by flow cytometry analysis relative to control; format: functional; in short: as §2
[10] = test system: MDA-MB-468; assay: Cell cycle arrest in human MDA-MB-468 cells assessed as accumulation at S phase at 1 uM after 48 hrs by flow cytometry analysis relative to control; format: functional; in short: as §2
[11] = test system: MDA-MB-468; assay: Cell cycle arrest in human MDA-MB-468 cells assessed as accumulation at S phase at 1 uM after 72 hrs by flow cytometry analysis relative to control; format: functional; in short: as §2
[12] = test system: MDA-MB-468; assay: Cell cycle arrest in human MDA-MB-468 cells assessed as accumulation at sub-G1 phase at 1 uM after 72 hrs by flow cytometry analysis relative to control; format: functional; in short: as §2
[13] = test system: MDA-MB-468; assay: Cell cycle arrest in human MDA-MB-468 cells assessed as accumulation at sub-G1 phase at 1 uM after 48 hrs by flow cytometry analysis relative to control; format: functional; in short: as §2
[14] = test system: MDA-MB-468; assay: Cell cycle arrest in human MDA-MB-468 cells assessed as accumulation at G2/M phase at 1 uM after 48 hrs by flow cytometry analysis relative to control; format: functional; in short: as §2
[15] = test system: MDA-MB-468; assay: Cell cycle arrest in human MDA-MB-468 cells assessed as accumulation at sub-G1 phase at 1 uM after 12 hrs by flow cytometry analysis relative to control; format: functional; in short: as §2
[16] = test system: MDA-MB-468; assay: Cell cycle arrest in human MDA-MB-468 cells assessed as accumulation at G2/M phase at 1 uM after 72 hrs by flow cytometry analysis relative to control; format: functional; in short: as §2
[17] = test system: MDA-MB-468; assay: Cell cycle arrest in human MDA-MB-468 cells assessed as accumulation at S phase at 1 uM after 12 hrs by flow cytometry analysis relative to control; format: functional; in short: as §2
[18] = test system: MDA-MB-468; assay: Cell cycle arrest in human MDA-MB-468 cells assessed as accumulation at G2/M phase at 1 uM after 12 hrs by flow cytometry analysis relative to control; format: functional; in short: as §2
[19] = test system: MDA-MB-468; assay: Cell cycle arrest in human MDA-MB-468 cells assessed as accumulation at G2/M phase at 1 uM after 24 hrs by flow cytometry analysis relative to control; format: functional; in short: as §2
[20] = test system: MDA-MB-468; assay: Cell cycle arrest in human MDA-MB-468 cells assessed as accumulation at G0-G1 phase at 1 uM after 48 hrs by flow cytometry analysis relative to control; format: functional; in short: as §2
[21] = test system: MDA-MB-468; assay: Cell cycle arrest in human MDA-MB-468 cells assessed as accumulation at sub-G1 phase at 1 uM after 24 hrs by flow cytometry analysis relative to control; format: functional; in short: as §2
[22] = test system: MDA-MB-468; assay: Induction of DNA damage in human MDA-MB-468 cells at 1 uM after 24 hrs by immunostaining; format: functional, cell-based
In short: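 γH2A.X (phospho-Ser139) immunostaining, with HeLa at 6 µM for 24 or 48 h and MDA-MB468 at 1 µM. Cells on coverslips fixed and permeabilized in ice-cold methanol at -20°C. Blocked in 1% FBS, primary antibody 1:200 overnight at 4°C, then fluorophore-conjugated secondary 1 h. DNA counterstained with DRAQ5.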

[23] = target: Tubulin (Homo sapiens) (UniProt P68371+Q9H4B7+P0DPH7+P68366+Q13509+Q71U36+P04350+Q3ZCM7+P07437+P68363+Q9BQE3+Q6PEY2+Q13885+Q9BVA1+Q9BUF5); details: 5 uM

Structure (SMILES): Fc1ccc(/C=C\c2cc3ccccc3nc2Cl)cc1
- pIC50 [1]: 4.60
- pIC50 [2]: 5.28
- pIC50 [3]: 4.69
- pIC50 [4]: 4.45
- pIC50 [5]: 4.62

Structure (SMILES): FC(F)(F)c1ccc(/C=C\c2cc3ccc(Cl)cc3nc2Cl)cc1
- pIC50 [1]: 4.90
- pIC50 [2]: 4.79
- pIC50 [3]: 5.19
- pIC50 [4]: 4.58
- pIC50 [5]: 4.87

Structure (SMILES): COc1ccc2nc(Cl)c(/C=C\c3cccc(C(F)(F)F)c3)cc2c1
- pIC50 [1]: 5.52
- pIC50 [2]: 5.41
- pIC50 [3]: 5.56
- pIC50 [4]: 5.25
- pIC50 [5]: 5.48

Structure (SMILES): COc1ccc2nc(Cl)c(/C=C\c3ccc(F)cc3)cc2c1
- pIC50 [1]: 5.01
- pIC50 [2]: 4.82
- pIC50 [3]: 5.05
- pIC50 [4]: 4.72
- pIC50 [5]: 4.94

Structure (SMILES): COc1ccc2nc(Cl)c(/C=C\c3ccc(C(F)(F)F)cc3)cc2c1
- pIC50 [1]: 4.79
- pIC50 [2]: 4.64
- pIC50 [3]: 4.91
- pIC50 [4]: 4.40
- pIC50 [5]: 4.64

Structure (SMILES): CC[C@@]1(O)C(=O)OCc2c1cc1n(c2=O)Cc2cc3ccccc3nc2-1 [CAMPTOTHECIN]
- pIC50 [1]: 8.21
- pIC50 [2]: 7.83
- pIC50 [4]: 8.30
- pIC50 [5]: 8.24

Structure (SMILES): COc1ccc2nc(Cl)c(/C=C\c3ccccc3C(F)(F)F)cc2c1
- pIC50 [1]: 5.59
- pIC50 [2]: 5.30
- pIC50 [3]: 5.35
- pIC50 [4]: 5.27
- pIC50 [5]: 5.56

Structure (SMILES): FC(F)(F)c1cc(/C=C\c2cc3cc4c(cc3nc2Cl)OCO4)cc(C(F)(F)F)c1
- pIC50 [1]: < 4.30
- pIC50 [2]: < 4.30
- pIC50 [3]: < 4.30
- pIC50 [4]: < 4.30
- pIC50 [5]: < 4.30

Structure (SMILES): FC(F)(F)c1ccc(/C=C\c2cc3ccccc3nc2Cl)c(C(F)(F)F)c1
- pIC50 [1]: 4.45
- pIC50 [3]: 4.98
- pIC50 [5]: 4.38

Structure (SMILES): FC(F)(F)c1cc(/C=C\c2cc3ccccc3nc2Cl)cc(C(F)(F)F)c1
- pIC50 [1]: 5.17
- pIC50 [2]: 4.98
- pIC50 [3]: 5.13
- pIC50 [4]: 4.86
- pIC50 [5]: 4.99

Structure (SMILES): CC(=O)O[C@H]1C(=O)[C@@]2(C)[C@H]([C@H](OC(=O)c3ccccc3)[C@]3(O)C[C@H](OC(=O)[C@H](O)[C@@H](NC(=O)c4ccccc4)c4ccccc4)C(C)=C1C3(C)C)[C@]1(OC(C)=O)CO[C@@H]1C[C@@H]2O [PACLITAXEL]
- pIC50 [1]: 8.64
- pIC50 [2]: 8.41
- pIC50 [4]: 8.63
- pIC50 [5]: 8.59

Structure (SMILES): Fc1ccc(/C=C/c2cc3ccccc3nc2Cl)cc1
- Activity [6]: 23.1%
- Activity [7]: 37%
- pIC50 [1]: < 4.30
- Activity [8]: 41.7%
- pIC50 [2]: 6.92
- Activity [9]: 16.1%
- Activity [10]: 22%
- Activity [11]: 11.4%
- Activity [12]: 65%
- Activity [13]: 40.6%
- pIC50 [3]: 4.82
- Activity [14]: 15%
- Activity [15]: 5%
- Activity [16]: 6.7%
- Activity [17]: 34.5%
- Activity [18]: 21.9%
- Activity [19]: 20.2%
- Activity [20]: 21.8%
- Activity [21]: 13.7%
- pIC50 [4]: 4.42
- Activity [22]: Active
- pIC50 [5]: < 4.30

Structure (SMILES): COC(=O)Nc1nc2cc(C(=O)c3cccs3)ccc2[nH]1
- inhibition [23]: Active

Structure (SMILES): CCN(CC)CCCC(C)Nc1ccnc2cc(Cl)ccc12 (stereo not drawn) [CHLOROQUINE]
- pIC50 [1]: 4.52
- pIC50 [2]: 4.70
- pIC50 [4]: 4.20
- pIC50 [5]: 4.44

Structure (SMILES): FC(F)(F)c1cccc(/C=C\c2cc3cc4c(cc3nc2Cl)OCO4)c1
- pIC50 [1]: 4.70
- pIC50 [2]: < 4.30
- pIC50 [3]: 4.72
- pIC50 [4]: 4.77
- pIC50 [5]: 4.59

Structure (SMILES): COc1ccc2nc(Cl)c(/C=C\c3ccc(C(F)(F)F)cc3C(F)(F)F)cc2c1
- pIC50 [1]: < 4.30
- pIC50 [2]: < 4.30
- pIC50 [3]: < 4.30
- pIC50 [4]: < 4.30
- pIC50 [5]: < 4.30

Structure (SMILES): FC(F)(F)c1cc(/C=C\c2cc3ccc(Cl)cc3nc2Cl)cc(C(F)(F)F)c1
- pIC50 [1]: 4.38
- pIC50 [2]: < 4.30
- pIC50 [3]: 4.38
- pIC50 [4]: 4.37
- pIC50 [5]: < 4.30

Structure (SMILES): FC(F)(F)c1ccc(/C=C\c2cc3ccccc3nc2Cl)cc1
- pIC50 [1]: 5.37
- pIC50 [2]: 5.13
- pIC50 [3]: 5.37
- pIC50 [4]: 5.10
- pIC50 [5]: 5.27

Structure (SMILES): Fc1ccc(/C=C\c2cc3ccc(Cl)cc3nc2Cl)cc1
- pIC50 [1]: 4.41
- pIC50 [2]: 4.96
- pIC50 [3]: 4.77
- pIC50 [4]: 4.57
- pIC50 [5]: 4.37

Structure (SMILES): COc1ccc2nc(Cl)c(/C=C\c3cc(C(F)(F)F)cc(C(F)(F)F)c3)cc2c1
- pIC50 [1]: 5.38
- pIC50 [2]: 5.24
- pIC50 [3]: 5.33
- pIC50 [4]: 5.10
- pIC50 [5]: 5.35

Structure (SMILES): COc1ccc2nc(Cl)c(/C=C/c3ccc(C(F)(F)F)cc3)cc2c1
- pIC50 [1]: < 4.30
- pIC50 [2]: < 4.30
- pIC50 [3]: 4.33
- pIC50 [4]: 4.48
- pIC50 [5]: 4.31

Structure (SMILES): COc1ccc2nc(Cl)c(/C=C/c3ccc(F)cc3)cc2c1
- pIC50 [1]: < 4.30
- pIC50 [2]: 4.83
- pIC50 [3]: 4.85
- pIC50 [4]: 5.01
- pIC50 [5]: 4.96

Structure (SMILES): FC(F)(F)c1cccc(/C=C/c2cc3ccccc3nc2Cl)c1
- pIC50 [1]: 4.69
- pIC50 [2]: 4.62
- pIC50 [3]: 4.61
- pIC50 [4]: 4.61
- pIC50 [5]: 4.35
